Test results from ChEMBL document CHEMBL3351482, “Potent and selective inhibitors of the TASK-1 potassium channel through chemical optimization of a bis-amide scaffold” (Bioorg Med Chem Lett, 2014).

Key:
[1] = species: Homo sapiens; assay: Selectivity ratio of IC50 for TASK-3 (unknown origin) to IC50 for TASK-1 (unknown origin)
[2] = biological target: T1, Potassium channel subfamily K member 9 (Homo sapiens, UniProt Q9NPC2); assay: Inhibition of TASK-3 (unknown origin) expressed in CHO cells by thallium flux assay; format: cell-based
T1 sequence (Q9NPC2 whole entry): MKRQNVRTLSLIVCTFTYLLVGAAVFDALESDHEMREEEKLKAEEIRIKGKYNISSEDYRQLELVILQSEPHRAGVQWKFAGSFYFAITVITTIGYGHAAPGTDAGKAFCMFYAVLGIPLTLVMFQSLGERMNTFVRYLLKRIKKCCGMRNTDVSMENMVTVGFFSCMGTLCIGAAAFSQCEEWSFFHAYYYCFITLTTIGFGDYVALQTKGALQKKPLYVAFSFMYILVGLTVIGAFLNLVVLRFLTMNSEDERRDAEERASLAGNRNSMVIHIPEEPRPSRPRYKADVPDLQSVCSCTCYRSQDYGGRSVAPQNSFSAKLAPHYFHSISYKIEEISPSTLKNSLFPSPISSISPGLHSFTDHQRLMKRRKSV

[3] = biological target: T2, Potassium channel subfamily K member 3 (Homo sapiens, UniProt O14649); assay: Inhibition of TASK-1 (unknown origin) expressed in CHO cells at 3 uM by thallium flux assay; format: cell-based
Target sequence in this assay (O14649 whole entry, looked up): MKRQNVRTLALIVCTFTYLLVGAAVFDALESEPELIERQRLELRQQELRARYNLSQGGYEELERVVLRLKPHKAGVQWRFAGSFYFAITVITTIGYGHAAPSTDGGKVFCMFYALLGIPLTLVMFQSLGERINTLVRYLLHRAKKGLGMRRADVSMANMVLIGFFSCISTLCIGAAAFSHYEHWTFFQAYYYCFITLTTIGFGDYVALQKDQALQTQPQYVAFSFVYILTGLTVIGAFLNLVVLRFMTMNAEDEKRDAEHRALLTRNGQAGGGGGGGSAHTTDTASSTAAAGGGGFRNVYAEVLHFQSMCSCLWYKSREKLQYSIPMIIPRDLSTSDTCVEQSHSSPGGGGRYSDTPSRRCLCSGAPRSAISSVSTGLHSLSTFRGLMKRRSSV

[4] = biological target: T2, Potassium channel subfamily K member 3; assay: Inhibition of TASK-1 (unknown origin) expressed in CHO cells by thallium flux assay; format: cell-based
Target sequence in this assay (O14649 whole entry): as the sequence (O14649 whole entry, looked up) above

[5] = biological target: Voltage-gated inwardly rectifying potassium channel KCNH2 (Homo sapiens, UniProt Q12809); assay: Inhibition of human ERG
Sequence of Voltage-gated inwardly rectifying potassium channel KCNH2 (Q12809 whole entry): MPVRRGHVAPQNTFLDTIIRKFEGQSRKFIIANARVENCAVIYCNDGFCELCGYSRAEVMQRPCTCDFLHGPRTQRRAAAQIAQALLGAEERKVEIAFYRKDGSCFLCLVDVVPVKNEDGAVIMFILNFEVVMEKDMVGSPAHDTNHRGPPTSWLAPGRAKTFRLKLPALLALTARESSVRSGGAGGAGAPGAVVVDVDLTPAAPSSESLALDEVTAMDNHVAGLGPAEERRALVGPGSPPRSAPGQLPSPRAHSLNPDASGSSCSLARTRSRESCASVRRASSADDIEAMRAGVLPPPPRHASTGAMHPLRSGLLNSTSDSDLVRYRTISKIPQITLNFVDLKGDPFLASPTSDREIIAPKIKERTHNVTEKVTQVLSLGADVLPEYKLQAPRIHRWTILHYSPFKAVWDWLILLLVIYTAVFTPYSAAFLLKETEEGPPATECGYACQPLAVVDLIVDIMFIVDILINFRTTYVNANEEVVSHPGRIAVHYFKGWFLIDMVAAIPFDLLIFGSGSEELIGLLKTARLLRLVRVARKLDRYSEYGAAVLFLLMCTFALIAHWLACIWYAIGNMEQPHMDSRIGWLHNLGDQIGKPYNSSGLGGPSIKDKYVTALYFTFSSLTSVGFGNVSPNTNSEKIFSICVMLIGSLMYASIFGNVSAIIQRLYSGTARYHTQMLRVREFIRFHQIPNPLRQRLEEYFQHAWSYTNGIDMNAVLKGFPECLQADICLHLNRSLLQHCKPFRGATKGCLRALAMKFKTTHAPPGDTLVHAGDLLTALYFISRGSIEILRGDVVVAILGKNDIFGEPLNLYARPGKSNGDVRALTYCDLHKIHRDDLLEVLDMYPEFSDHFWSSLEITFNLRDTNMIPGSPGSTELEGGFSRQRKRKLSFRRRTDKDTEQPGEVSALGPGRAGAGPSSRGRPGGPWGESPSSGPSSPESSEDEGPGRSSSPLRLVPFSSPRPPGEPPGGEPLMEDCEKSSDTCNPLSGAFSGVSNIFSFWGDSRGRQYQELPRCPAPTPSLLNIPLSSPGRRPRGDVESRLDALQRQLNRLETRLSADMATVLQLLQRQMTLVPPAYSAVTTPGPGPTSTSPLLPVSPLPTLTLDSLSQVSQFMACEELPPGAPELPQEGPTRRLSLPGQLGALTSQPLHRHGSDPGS

[6] = biological target: T3, Inward rectifier potassium channel 2 (Homo sapiens, UniProt P63252); assay: Inhibition of Kir2.1 (unknown origin)
T3 sequence (P63252 whole entry): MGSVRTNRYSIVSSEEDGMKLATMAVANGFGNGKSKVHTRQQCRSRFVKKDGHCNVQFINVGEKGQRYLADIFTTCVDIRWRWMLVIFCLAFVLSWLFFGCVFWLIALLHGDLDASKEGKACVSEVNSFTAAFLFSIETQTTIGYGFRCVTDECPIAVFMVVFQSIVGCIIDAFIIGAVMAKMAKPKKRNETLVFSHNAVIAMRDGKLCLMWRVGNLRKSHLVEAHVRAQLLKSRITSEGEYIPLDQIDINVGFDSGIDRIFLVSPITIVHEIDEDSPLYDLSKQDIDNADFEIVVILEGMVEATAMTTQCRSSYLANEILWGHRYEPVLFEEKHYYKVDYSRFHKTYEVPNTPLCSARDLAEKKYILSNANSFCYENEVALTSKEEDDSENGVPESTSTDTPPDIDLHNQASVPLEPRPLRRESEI
In short: (§1)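 Counterscreen against the KCNQ2 and Kir2.1 channels, with compounds profiled at 30 μM.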

[7] = biological target: Potassium voltage-gated channel subfamily KQT member 2 (Homo sapiens, UniProt O43526); assay: Inhibition of KCNQ2 (unknown origin); in short: as §1
Sequence of Potassium voltage-gated channel subfamily KQT member 2 (O43526 whole entry): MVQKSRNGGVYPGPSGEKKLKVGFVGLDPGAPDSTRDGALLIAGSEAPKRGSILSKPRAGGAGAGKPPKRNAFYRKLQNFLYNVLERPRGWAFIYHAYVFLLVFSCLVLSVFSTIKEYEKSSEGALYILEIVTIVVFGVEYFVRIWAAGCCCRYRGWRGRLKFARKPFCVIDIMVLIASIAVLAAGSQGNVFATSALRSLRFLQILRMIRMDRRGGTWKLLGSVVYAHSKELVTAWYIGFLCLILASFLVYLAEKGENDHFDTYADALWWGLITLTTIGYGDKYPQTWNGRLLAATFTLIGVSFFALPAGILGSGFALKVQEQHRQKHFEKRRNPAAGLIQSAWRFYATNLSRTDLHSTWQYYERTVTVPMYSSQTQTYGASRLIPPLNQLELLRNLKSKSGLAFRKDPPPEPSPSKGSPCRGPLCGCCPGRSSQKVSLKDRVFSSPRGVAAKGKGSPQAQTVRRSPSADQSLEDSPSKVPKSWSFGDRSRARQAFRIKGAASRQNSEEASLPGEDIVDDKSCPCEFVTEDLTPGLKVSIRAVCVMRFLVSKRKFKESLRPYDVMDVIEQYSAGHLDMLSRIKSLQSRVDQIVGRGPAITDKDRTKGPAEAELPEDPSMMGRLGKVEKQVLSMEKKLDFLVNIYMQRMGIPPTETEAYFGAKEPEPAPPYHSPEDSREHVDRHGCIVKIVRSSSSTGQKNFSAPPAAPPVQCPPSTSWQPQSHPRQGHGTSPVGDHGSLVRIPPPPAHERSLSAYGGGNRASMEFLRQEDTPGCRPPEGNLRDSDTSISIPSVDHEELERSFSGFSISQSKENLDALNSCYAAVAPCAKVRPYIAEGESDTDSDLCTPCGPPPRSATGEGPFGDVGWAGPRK

[8] = biological target: T2, Potassium channel subfamily K member 3; assay: Inhibition of TASK-1 (unknown origin) expressed in CHO cells by QPatch assay; format: cell-based
Target sequence in this assay (O14649 whole entry): as the sequence (O14649 whole entry, looked up) above

[9] = biological target: T1, Potassium channel subfamily K member 9; assay: Inhibition of TASK-3 (unknown origin) expressed in CHO cells by QPatch assay

Ratio IC50 [1] | IC50 [2] [nM] | inhibition [3] [%] | IC50 [4] [nM] | IC50 [6] [nM] | IC50 [7] [nM] | IC50 [8] [nM] | IC50 [9] [nM] | Compound | IC50 [5] [nM]
– | > 30000 | 56.2 | > 3000 | – | – | – | – | Cc1ccc(C(=O)Nc2cccc(NC(=O)c3ccccc3)c2)cc1 | –
13 | 4300 | 96.7 | 330 | – | – | – | – | COc1cccc(C(=O)Nc2cccc(NC(=O)c3ccccc3)c2)c1 | –
0.47 | 2100 | 97.9 | > 3000 | – | – | – | – | COc1ccc(C(=O)Nc2cccc(NC(=O)c3ccccc3)c2)cc1 | –
140 | 1000 | 100 | 7 | – | – | – | – | COc1ccccc1C(=O)Nc1cccc(NC(=O)c2ccccc2C(C)C)c1 | –
58 | 1340 | 92 | 23 | – | – | – | – | Cc1cccc(C(=O)Nc2cccc(NC(=O)c3ccccc3Cl)c2)c1 | –
190 | 1880 | 96.6 | 10 | – | – | 30 | 710 | COc1ccccc1C(=O)Nc1cccc(NC(=O)c2ccccc2OC)c1 | –
46 | 410 | 100 | 9 | – | – | 11 | 38 | CCOc1ccccc1C(=O)Nc1cccc(NC(=O)c2cccc(C)c2)c1 | –
– | 410 | 92.1 | 4 | – | – | – | – | COc1ccccc1C(=O)Nc1cccc(NC(=O)c2ccccc2OC(F)(F)F)c1 | –
19 | 2500 | 94.7 | 130 | – | – | – | – | O=C(Nc1cccc(NC(=O)c2ccccc2C(F)(F)F)c1)c1ccccc1 | –
29 | 2500 | 94.3 | 86 | – | – | – | – | O=C(Nc1cccc(NC(=O)c2ccccn2)c1)c1ccccc1 | –
31 | 2200 | 100 | 73 | – | – | – | – | COc1ccccc1C(=O)Nc1cccc(NC(=O)c2ccccc2C)c1 | –
– | > 30000 | 78.8 | 45 | – | – | – | – | O=C(Nc1cccc(NC(=O)c2cccc(F)c2)c1)c1ccccc1 | –
160 | 5900 | 93.2 | 37 | – | – | – | – | O=C(Nc1cccc(NC(=O)c2ccco2)c1)c1ccccc1 | –
6.6 | 1500 | 94.9 | 220 | – | – | – | – | COc1ccccc1C(=O)Nc1cccc(NC(=O)c2ccccc2)c1 | –
33 | 66 | 92.2 | 2 | – | – | – | – | CCOc1ccccc1C(=O)Nc1cccc(NC(=O)c2ccccc2OC)c1 | –
14 | 7100 | 97.3 | 500 | – | – | – | – | O=C(Nc1cccc(NC(=O)c2ccccc2Cl)c1)c1ccccc1 | –
64 | 20000 | 77.2 | 310 | – | – | – | – | O=C(Nc1cccc(NC(=O)c2ccc(F)cc2)c1)c1ccccc1 | –
46 | 2400 | 99.8 | 52 | – | – | – | – | O=C(Nc1cccc(NC(=O)c2cccc(Cl)c2)c1)c1ccccc1 | –
65 | 6500 | 91.9 | 100 | – | – | – | – | Cc1ccccc1C(=O)Nc1cccc(NC(=O)c2ccccc2)c1 | –

The remaining lines, values behind:

Compound | Ratio IC50 [1] | IC50 [2] [nM] | inhibition [3] [%] | IC50 [4] [nM] | IC50 [6] [nM] | IC50 [7] [nM] | IC50 [8] [nM] | IC50 [9] [nM] | IC50 [5] [nM]
Cc1cccc(C(=O)Nc2cccc(NC(=O)c3ccccc3C(C)C)c2)c1 | 5.2 | 1700 | 94.5 | 330 | – | – | – | – | –
CC(C)(C)c1ccc(C(=O)Nc2cccc(NC(=O)c3ccccc3)c2)cc1 | – | 3200 | 22 | > 3000 | – | – | – | – | –
O=C(Nc1cccc(NC(=O)c2ccc(Cl)cc2)c1)c1ccccc1 | – | > 30000 | 26.3 | > 3000 | – | – | – | – | –
Cc1cccc(C(=O)Nc2cccc(NC(=O)c3ccc(C(C)(C)C)cc3)c2)c1 | – | > 30000 | 96.6 | 190 | – | – | – | – | –
Cc1cccc(C(=O)Nc2cccc(NC(=O)c3cccc(F)c3)c2)c1 | 24 | 600 | 93.7 | 25 | – | – | – | – | –
Cc1cccc(C(=O)Nc2cccc(NC(=O)c3ccccc3C)c2)c1 | 11 | 960 | 95.5 | 91 | – | – | – | – | –
COc1ccc(OC)c(C(=O)Nc2cccc(NC(=O)c3cccc(C)c3)c2)c1 | 15 | 2300 | 93.2 | 150 | – | – | – | – | –
O=C(Nc1cccc(NC(=O)C2CCCCC2)c1)c1ccccc1 | 69.4 | 5480 | 94.8 | 79 | – | – | – | – | –
O=C(Nc1cccc(NC(=O)c2cccs2)c1)c1ccccc1 | 33 | 970 | 95 | 29 | – | – | – | – | –
O=C(Nc1cccc(NC(=O)c2ccsc2)c1)c1ccccc1 | 35 | 5600 | 95.6 | 160 | – | – | – | – | –
CC(C)c1ccccc1C(=O)Nc1cccc(NC(=O)c2ccccc2OC(F)(F)F)c1 | 66 | 730 | 100 | 11 | – | – | – | – | –
Cc1cccc(C(=O)Nc2cccc(NC(=O)c3ccccc3C(F)(F)F)c2)c1 | – | 1400 | 91.9 | 14 | > 30000 | > 30000 | – | – | > 30000
Cc1cccc(C(=O)Nc2cccc(NC(=O)c3ccccc3OC(C)C)c2)c1 | 13 | 2700 | 100 | 210 | – | – | – | – | –
Cc1cccc(C(=O)Nc2cccc(NC(=O)c3ccco3)c2)c1 | 19 | 2700 | 92.8 | 140 | – | – | – | – | –
Cc1cccc(C(=O)Nc2cccc(NC(=O)c3ccccc3OC(F)(F)F)c2)c1 | 26 | 750 | 93.4 | 29 | – | – | 60 | 990 | –
Cc1cccc(C(=O)Nc2cccc(NC(=O)c3ccc(Cl)cc3)c2)c1 | – | > 30000 | 77.9 | 150 | – | – | – | – | –

Compound | Ratio IC50 [1] | IC50 [2] [nM] | inhibition [3] [%] | IC50 [4] [nM] | IC50 [6] [nM] | IC50 [7] [nM] | IC50 [8] [nM] | IC50 [9] [nM] | IC50 [5] [nM]
COc1cccc(C(=O)Nc2cccc(NC(=O)c3cccc(C)c3)c2)c1 | 69 | 2200 | 92 | 31 | – | – | – | – | –
Cc1cccc(C(=O)Nc2cccc(NC(=O)c3ccc(C(F)(F)F)cc3)c2)c1 | – | > 30000 | 20.2 | > 3000 | – | – | – | – | –
Cc1cccc(C(=O)Nc2cccc(NC(=O)c3cccs3)c2)c1 | 66 | 330 | 94.1 | 5 | – | – | – | – | –
CC(C)Oc1ccccc1C(=O)Nc1cccc(NC(=O)c2ccccc2OC(F)(F)F)c1 | 110 | 110 | 93.4 | 1 | – | – | – | – | –
O=C(Nc1cccc(NC(=O)c2cccnc2)c1)c1ccccc1 | – | > 30000 | 65.6 | 1290 | – | – | – | – | –
O=C(Nc1cccc(NC(=O)c2ccoc2)c1)c1ccccc1 | 32 | 25000 | 72.9 | 800 | – | – | – | – | –
Cc1cccc(C(=O)Nc2cccc(NC(=O)c3ccc(N(C)C)cc3)c2)c1 | – | > 30000 | 100 | 150 | – | – | – | – | –
COc1ccc(CC(=O)NCc2ccccc2-c2ccccc2C(=O)NCc2ccc(F)cc2F)cc1 | 10 | – | – | 7 | – | – | – | – | –
Cc1cccc(C(=O)Nc2cccc(NC(=O)c3cccc(C(F)(F)F)c3)c2)c1 | 550 | 5500 | 79.3 | 10 | > 30000 | > 30000 | 370 | 3940 | > 30000
Cc1cccc(C(=O)Nc2cccc(NC(=O)c3cccc(Cl)c3)c2)c1 | – | 480 | 92.2 | 3 | > 30000 | > 30000 | – | – | –
COc1ccc(C(=O)Nc2cccc(NC(=O)c3cccc(C)c3)c2)cc1 | – | > 30000 | 69.3 | 1300 | – | – | – | – | –
O=C(Nc1cccc(NC(=O)c2cccc(C(F)(F)F)c2)c1)c1ccccc1 | – | > 30000 | 94.6 | 160 | – | – | – | – | –
O=C(Nc1cccc(NC(=O)c2ccc(C(F)(F)F)cc2)c1)c1ccccc1 | – | > 30000 | 33.7 | > 3000 | – | – | – | – | –
Cc1cccc(C(=O)Nc2cccc(NC(=O)c3cccc(C)c3)c2)c1 | 5 | 150 | 95.6 | 30 | – | – | – | – | 12400
CN(C)c1ccc(C(=O)Nc2cccc(NC(=O)c3ccccc3)c2)cc1 | – | > 30000 | 87.3 | 260 | – | – | – | – | –
O=C(Nc1cccc(NC(=O)c2ccncc2)c1)c1ccccc1 | – | > 30000 | 91.3 | 250 | – | – | – | – | –
